{"source": "paper PMC6884402", "about": "(ACS infectious diseases, 2018)", "key": {"[1]": {"tested_on": "virulent Type I RH strain of T. gondii that expresses luciferase", "assay": "In vivo efficacy against acute toxoplasmosis in mice", "parameters": "species or system Toxoplasma gondii", "conditions": "5 mg/kg orally for 5 days; for survival of infected mice: CF-1 mice, 4 per group; for luminescence from infection: at day 13 / prior to euthanasia"}, "[2]": {"conditions": "rats, orally at 5 mk/kg; cited from earlier work"}, "Plasmodium": {"tested_on": "Plasmodium", "conditions": "single dose of 1 mg/kg; cited from earlier work"}, "N. caninum": {"tested_on": "N. caninum", "conditions": "10mg/kg dose; cited from earlier work"}, "human cyt bc1": {"tested_on": "human cyt bc1", "conditions": "cited from earlier work"}, "S. cerevisiae cyt bc1": {"tested_on": "S. cerevisiae cyt bc1", "conditions": "cited from earlier work"}, "[3]": {"conditions": "cited from earlier work"}, "[4]": {"tested_on": "P. falciparum Dd2 strain with I22L substitution in cytochrome b", "assay": "P. falciparum I22L strain proliferation assay", "assay_type": "cell-based, Plasmodium falciparum", "summary_of_the_method": "(§1)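 Dd2 or I22L clone (I22L selected from Dd2 under quinolone pressure) blood stages in 2-fold dilution series, in triplicate. Final hematocrit 2% (v/v), starting parasitemia 0.2%. Incubated 72 h at 37°C under 5% CO2/5% O2/90% N2. SYBR Green I dye-detergent added for 1 h at room temperature in the dark, then fluorescence read. EC50 is the mean of ≥3 experiments. […]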"}, "[5]": {"tested_on": "T. gondii RH strain with T222P substitution in the cyt b Qi site", "assay": "T. gondii T222P strain proliferation assay", "assay_type": "cell-based, Toxoplasma gondii", "summary_of_the_method": "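Compounds were DMSO-diluted (≤0.5% final) over human foreskin fibroblast monolayers. Wild-type or Thr222Pro RH tachyzoites (4000/well) expressing gfp and β-galactosidase were added; the mutant came from chemical mutagenesis plus selection. After 72 h at 37°C, 5% CO2, cells were lysed and chlorophenol red β-galactopyranoside added for 4 h, read spectrophotometrically. Each run ≥3 times in quadruplicate. Resistance is the T222P/wild-type EC50 ratio.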"}, "[6]": {"tested_on": "RH strain of T. gondii expressing β-galactosidase (wild type cyt b)", "assay": "72h T. gondii tachyzoite proliferation assay", "assay_type": "cell-based", "conditions": "Toxoplasma gondii, read-out: T. gondii EC50"}, "Dd2 P. falciparum strain": {"tested_on": "Dd2 P. falciparum strain", "assay": "72h P. falciparum blood stage proliferation assay", "assay_type": "cell-based", "conditions": "Plasmodium falciparum, DD2, 72 h, read-out: Dd2 EC50 (P. falciparum)", "summary_of_the_method": "as §1"}}, "note": "“Also recorded” adds a separate entry of the source."}
{"compound": "Cc1[nH]c2cc(F)cc(F)c2c(=O)c1-c1ccc(Oc2ccc(OC(F)(F)F)cc2)cc1", "note": "[Compound 8B]", "values": [{"measurement": "T. gondii DNA in brain (quantitative real-time PCR)", "setting": "[1]", "result": "not detected"}, {"measurement": "T. gondii DNA in spleen (quantitative real-time PCR)", "setting": "[1]", "result": "not detected"}, {"measurement": "survival of infected mice", "setting": "[1]", "result": "survived until day 32; also recorded: all mice survived"}, {"measurement": "survival of infected mice", "setting": "[1]; listed as ELQ-400", "result": "alive at the completion of the experiment"}, {"measurement": "T. gondii DNA in brain (quantitative real-time PCR)", "setting": "[1]; listed as ELQ-400", "result": "did not have infection detectable by PCR"}, {"measurement": "T. gondii DNA in spleen (quantitative real-time PCR)", "setting": "[1]; listed as ELQ-400", "result": "none of the mice"}, {"measurement": "maximum concentration", "setting": "[2]", "result": 71.2, "unit": "ng/mL"}, {"measurement": "efficacy in a mouse model of malaria", "setting": "Plasmodium", "result": "curative"}, {"measurement": "efficacy against N. caninum infection", "setting": "N. caninum", "result": "effective in reducing infection"}, {"measurement": "activity against human cyt bc1", "setting": "human cyt bc1", "result": "has activity"}, {"measurement": "site of inhibition in S. cerevisiae cyt b", "setting": "S. cerevisiae cyt bc1", "result": "inhibit both the Qo and Qi site"}, {"measurement": "toxicity in general cell assays and in vivo efficacy studies", "setting": "[3]", "result": "toxicity was not observed"}]}
{"compound": "COc1cc2[nH]c(C)c(-c3ccc(Oc4ccc(OC(F)(F)F)cc4)cc3)c(=O)c2cc1Cl", "note": "[Compound 4B]", "values": [{"measurement": "resistance caused by I22L substitution in P. falciparum", "setting": "[4]", "result": "causes resistance"}, {"measurement": "resistance caused by T222P substitution in T. gondii", "setting": "[5]", "result": "causes resistance"}, {"measurement": "activity against human cyt bc1", "setting": "human cyt bc1", "result": "do not inhibit"}, {"measurement": "activity against yeast (S. cerevisiae) cyt bc1", "setting": "S. cerevisiae cyt bc1", "result": "do not inhibit"}]}
{"compound": "COc1ccc2c(=O)c(-c3ccc(Oc4ccc(OC(F)(F)F)cc4)cc3)c(C)[nH]c2c1", "note": "[Compound 2B]", "values": [{"measurement": "resistance caused by T222P substitution in T. gondii", "setting": "[5]", "result": "causes resistance"}, {"measurement": "activity against human cyt bc1", "setting": "human cyt bc1", "result": "do not inhibit"}, {"measurement": "activity against yeast (S. cerevisiae) cyt bc1", "setting": "S. cerevisiae cyt bc1", "result": "do not inhibit"}]}
{"compound": "CCCCCCCCCCCc1c(C)[nH]c2cc(OC)ccc2c1=O", "note": "[Compound 2C, 7-methoxy-2-methyl-3-undecylquinolin-4(1H)-one]", "values": [{"measurement": "EC50", "setting": "[6]", "result": 0.37, "unit": "nM"}, {"measurement": "EC50", "setting": "Dd2 P. falciparum strain", "result": 1.8, "unit": "nM"}]}
{"compound": "COc1cc2[nH]c(C)c(-c3ccc(Oc4ccc(OC(F)(F)F)cc4)cc3)c(=O)c2cc1F", "note": "[Compound 3B]", "values": [{"measurement": "T. gondii DNA in brain (quantitative real-time PCR)", "setting": "[1]", "result": "evidence of brain infection by PCR that was similar to controls"}, {"measurement": "luminescence from infection", "setting": "[1]", "result": "3 of 4 mice did not have luminescence"}, {"measurement": "T. gondii DNA in brain (quantitative real-time PCR)", "setting": "[1]; listed as ELQ-316", "result": "had T. gondii infection in brain tissue"}, {"measurement": "T. gondii DNA in spleen (quantitative real-time PCR)", "setting": "[1]; listed as ELQ-316", "result": "not detected above the limits of detection in the spleen of 3 of 4 mice"}, {"measurement": "resistance caused by T222P substitution in T. gondii", "setting": "[5]", "result": "causes resistance"}, {"measurement": "activity against human cyt bc1", "setting": "human cyt bc1", "result": "do not inhibit"}, {"measurement": "activity against yeast (S. cerevisiae) cyt bc1", "setting": "S. cerevisiae cyt bc1", "result": "do not inhibit"}]}
{"compound": "Cc1[nH]c2ccccc2c(=O)c1-c1ccc(Oc2ccc(OC(F)(F)F)cc2)cc1", "note": "[Compound 1B]", "values": [{"measurement": "activity against human cyt bc1", "setting": "human cyt bc1", "result": "has activity"}, {"measurement": "activity against yeast (S. cerevisiae) cyt bc1", "setting": "S. cerevisiae cyt bc1", "result": "has activity"}]}
{"compound": "O=C1C(O)=C([C@H]2CC[C@H](c3ccc(Cl)cc3)CC2)C(=O)c2ccccc21", "note": "[ATV, Atovaquone, reference compound]", "values": [{"measurement": "T. gondii DNA in brain (quantitative real-time PCR)", "setting": "[1]", "result": "developed both systemic and brain infection"}, {"measurement": "T. gondii DNA in spleen (quantitative real-time PCR)", "setting": "[1]", "result": "developed both systemic and brain infection"}, {"measurement": "luminescence from infection", "setting": "[1]", "result": "detectable in the 2 surviving mice"}, {"measurement": "activity against human cyt bc1", "setting": "human cyt bc1", "result": "has activity"}]}
